Screens deposited in PubChem BioAssay by several laboratories.
bCat nuc transl: modulators of beta-catenin nuclear translocation, primary screen, imaging, HeLa cells, immunofluorescence, high-content | nuclear translocation activity, % at 5 µM | 0.3% of 190,000 active;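 active means nuclear translocation activity above 50% at 5 µM, with a well cell count of 50 or more; inconclusive means wells under 50 cells across six images, flagged as toxic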;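 further: per-cell ratio of nuclear to cytoplasmic median beta-catenin stain intensity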
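System: Human HeLa cells, endogenous beta-catenin | Compound dosing: 5 µM primary, 0.02–20 µM confirmation | Timing: 24 h compound exposure at 37°C, 5% CO2 | Measured by: Fluorescence imaging of beta-catenin antibody stain plus DAPI | Read-out basis: % activation of per-cell nuclear versus cytoplasmic median beta-catenin signal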
Dynein transport: inhibitors of GR-EGFP nuclear translocation, primary screen, dynein cargo transport inhibitor project, imaging, high-content, 3617.4 mouse cells | test concentration mostly 20 µM; stimulated with dexamethasone, 1 µM; active compounds read low | z-score, hits read low | 0.47% of 220,000 active | AID 1381, 2008;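 active means plate z-score of nuclear minus cytoplasmic receptor signal below a set negative limit, without overly bright fluorescence or cell loss, cut at about -3.5 in these data, passing the limit was not always enough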;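 further: z-score of nuclear minus cytoplasmic ring GR-EGFP intensity difference per well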
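Buffer or medium: tet-free medium with charcoal-stripped serum / Also added: dexamethasone agonist, 1.0 µM final, for 30 min / Timing: induction 48 h, compound 1 h, agonist 30 min / Measured by: high-content fluorescence imaging after fixation / Read-out: nuclear-to-cytoplasmic GR-EGFP distribution per well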
MT stabilize HCS: microtubule stabilizers in HeLa cells, primary screen, imaging, high-content imaging; % tubulin-high responders, % at 10 µM; 0.83% of 200,000 active; HeLa tubulin immunostaining HCS, 24 h; share of cells brighter than vehicle mean+2SD; AID 2205, 2009;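 active means plate Z-score above 3 for both tubulin-high and condensed-nucleus cell shares, with cell loss under 80%, at 10 µM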;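 further: anti alpha tubulin signal scored within the nucleus-defined area of each cell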
HSV replic up: enhancers of HSV replication in host cells, fold increase, host cell viability; HSV replication augmentation in cells; maximum fold increase; AID 1956, 2009; 0.005% of 220,000 active; in the data active means maximum fold increase above about 1.5; inconclusive means no clear call, values can overlap the other calls; tested in PC3 cells
Lmaj promast: Leishmania major promastigote growth inhibition, primary screen; 9% of 200,000 active; Leishmania major promastigotes, resazurin fluorescence viability; inhibition, % at 10 µM; in the data active means inhibition above about 50%;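 further: promastigotes grown with compound for 44 hours at 28 °C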
Lmaj promast 1uM: Leishmania major promastigote growth inhibition, confirmation, 1 µM repeat of primary hits | 13% of 1,100 active | shares compounds with Lmaj promast | L. major promastigote growth, resazurin fluorescence, 48 h | inhibition, % at 1 µM;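 active means inhibition above about 50% in both repeat tests, limit read from the data; inconclusive means one repeat under the set limit, the other over it; inactive means both repeats under the set limit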
Each line names hits and unclear results; the compound was inactive in the other large screens (follow-up assays come after a bar, where shown). An excerpt weighted towards active compounds, which were near 8.9% of everything screened.

COc1cccc(-c2nc(C(N)=O)c3[nH]c(=O)n(-c4cccc(Cl)c4)c3n2)c1OC	none
CCN(CC)C(=S)SSC(=S)N(CC)CC	Lmaj promast 100.3 | Lmaj promast 1uM 98.0
Cn1cnc([N+](=O)[O-])c1Sc1nc2ccccc2[nH]1	none (no result: MT stabilize HCS, Lmaj promast)
CCOc1ccc(N2C(=O)CC(N3CCN(C4CCc5ccccc5C4)CC3)C2=O)cc1 (stereo unspecified)	none
CCOC(=O)N1CCN(c2c(F)cc3[nH]c(=S)[nH]c3c2Br)CC1	MT stabilize HCS 47.1, Lmaj promast 50.9 | Lmaj promast 1uM inactive
CC1(CCc2ccccc2)NC(=S)N(c2ccccc2)N1 (stereo unspecified)	Lmaj promast 70 (no result: bCat nuc transl) | Lmaj promast 1uM inactive
O=C(Nc1cccc(O)c1)C(=O)Nc1ccccn1	none
CCOC(=O)C1=NN(c2ccccc2)C2(S1)SC(C(C)=O)=C(C)N2c1ccccc1 (stereo unspecified)	Lmaj promast 61.4 | Lmaj promast 1uM inactive
Cc1ccc(NC2=C(Cl)C(=O)c3ccccc3C2=O)cc1	none
NNC(=O)CN1C(c2ccc(Br)cc2)=Nc2ccc(Br)cc2C1c1ccccc1 (stereo unspecified)	none
CN1CCN(CCCCOc2ccc(F)cc2)CC1	none
C(=N\Nc1nc2ccccc2[nH]1)/c1ccccn1	Lmaj promast 100 (no result: bCat nuc transl) | Lmaj promast 1uM inactive
CCc1ccc(NC(=O)CSc2n[nH]c(C)c2[N+](=O)[O-])cc1	none
CCc1ccc2nc(SCC(=O)Nc3ccccc3N3CCOCC3)c(C#N)cc2c1	none (no result: MT stabilize HCS, Lmaj promast)
O=C(CSc1ncnc2c1cnn2-c1ccccc1)Nc1ccc2c(c1)OCO2	none (no result: HSV replic up)
CCc1c(C)sc(NC(=O)c2ccco2)c1C(=O)N1CCCCC1	Lmaj promast 52.7 | Lmaj promast 1uM inactive
CCOC(=O)C1(N(CC)CC)Sc2cc(C)ccc2NC1=O (stereo unspecified)	Lmaj promast 93.8 (no result: HSV replic up) | Lmaj promast 1uM inactive
O=S(=O)(c1ccc2nc(COc3ccc(Cl)cc3Cl)[nH]c2c1)N1CCOCC1	none
CCOc1ccc(C(=O)Nc2cccc(NC(=O)c3cccs3)c2)cc1[N+](=O)[O-]	none
CC1=CC(C)(C)N(C(=O)CN2C(=O)c3ccccc3C2=O)c2ccc(C)cc21	none
CC(C)CCN(C)C1CCN(S(=O)(=O)c2cccc(C(F)(F)F)c2)CC1	Lmaj promast 93 (no result: bCat nuc transl, HSV replic up) | Lmaj promast 1uM 80
CCN1C=C(Cc2ccc(OC)cc2)C2=C(C1)C(c1ccc(OC)cc1)C(C#N)=C(N)O2 (stereo unspecified)	Lmaj promast 100 (no result: HSV replic up) | Lmaj promast 1uM inactive
CCCNC(=O)c1ccc2c(c1)C1C3CCC(C3)C1C(c1ccccc1)N2 (stereo unspecified)	Lmaj promast 81 | Lmaj promast 1uM inactive
CC(=O)NCCOC(=O)Nc1sc(=S)n(C)c1C	none
O=C(C(NS(=O)(=O)c1cccs1)c1ccccc1)N1CCN(c2ccccc2)CC1 (stereo unspecified)	none (no result: bCat nuc transl)
C/C(Cn1nc([N+](=O)[O-])cc1C)=N\NC(=O)COc1ccccc1[N+](=O)[O-]	none
Cn1c(NCCc2ccccc2)cc(=O)n(C)c1=O	none
CCC1CCCCN1CC(O)Cn1c2ccccc2n2c(=O)cc(C)c(C#N)c12 (stereo unspecified)	Lmaj promast 81 | Lmaj promast 1uM inactive
N#Cc1ccc(Oc2ccc(-c3nc4ccccc4nc3-c3ccccc3)cc2)cc1C#N	Lmaj promast 93 | Lmaj promast 1uM inactive
COCCn1c(SCC#N)nnc1-c1ccc(OC)cc1	none
Cc1c(-c2ccccc2)c(P(=O)(N2CCOCC2)N2CCOCC2)c2ccccn12	Lmaj promast 55 | Lmaj promast 1uM inactive
CCCCCCCCCCCCCCCC[n+]1ccc(C(N)=O)cc1	Lmaj promast 100.2 (no result: bCat nuc transl) | Lmaj promast 1uM inactive
Cc1ccc(S(=O)(=O)N[C@H](C(=O)OCn2nnc3ccccc3c2=O)C(C)C)cc1	Lmaj promast 67.4 (no result: bCat nuc transl) | Lmaj promast 1uM inactive
COc1cc(S(=O)(=O)NCc2cccnc2)ccc1F	none
Cc1c(=O)n(OCc2cccc(F)c2)c2ccccc2[n+]1[O-]	none
COc1cc(/C=C2\C(=O)N(c3ccc(NC(C)=O)cc3)N=C2c2ccccc2)ccc1O	none
O=C(CN(CCc1ccccc1)S(=O)(=O)c1ccc(Br)cc1)N/N=C/c1ccc2c(c1)OCO2	none
Nc1ccc2nn(-c3cccc4ccccc34)nc2c1	Lmaj promast 99 (no result: bCat nuc transl) | Lmaj promast 1uM inactive
O=c1c2ccccc2c(C=Nc2ccc(O)cc2)c(O)n1-c1nccs1	none (no result: MT stabilize HCS, Lmaj promast)
COc1ccc(Cl)cc1Nc1nc(-c2sc(NC(=O)c3ccccc3)nc2C)cs1	none (no result: bCat nuc transl)
Cc1nn(-c2ccccc2)c(N)c1C(O)(C(F)(F)F)C(F)(F)F	Lmaj promast 98.3 | Lmaj promast 1uM inactive
CCn1cc([N+](=O)[O-])c(C(=O)N2N=C(c3ccc(OC)cc3OC)CC2c2ccccc2O)n1 (stereo unspecified)	Lmaj promast 60 | Lmaj promast 1uM inactive
Cc1ccc(-n2cccc2C(=S)N=P(N(C)C)(N(C)C)N(C)C)cc1	Lmaj promast 56.7 | Lmaj promast 1uM inactive
CCOC(=O)Nc1ccc2c(c1)N(C(=O)N1CCN(C)CC1)c1ccccc1S2	Lmaj promast 83.5 | Lmaj promast 1uM inactive
c1ccc2c(c1)nc(N1CCOCC1)c1c3ccccc3[nH]c21	Lmaj promast 53 | Lmaj promast 1uM inactive
Cc1cc(C)c(/C=N/n2c(C)cc(C)c(C#N)c2=O)c(C)c1	Lmaj promast 73 (no result: bCat nuc transl) | Lmaj promast 1uM inactive
COC(=O)c1ccc(Sc2nnnn2-c2ccccc2)c([N+](=O)[O-])c1	Lmaj promast 99 | Lmaj promast 1uM inactive
CCCCCOc1ccc(Br)cc1/C(C)=N/NC1=NCCN1	Lmaj promast 100 (no result: HSV replic up) | Lmaj promast 1uM inactive
N#CC1=C(N)Oc2c(ccc3cccnc23)C1c1ccccc1 (stereo unspecified)	none (no result: MT stabilize HCS, Lmaj promast)
COc1ccc(NS(=O)(=O)c2ccc(N3CCOCC3)c(NC(=O)c3ccco3)c2)cc1	none
CCOC(=O)CN1C(=O)SC(Nc2ccc(C)cc2)C1=O (stereo unspecified)	none
Cc1ccc(NCC(=O)N/N=C/c2ccc(C(=O)O)cc2)cc1	none (no result: MT stabilize HCS, Lmaj promast)
Cc1ccccc1NS(=O)(=O)c1cc(C(=O)NCc2ccco2)ccc1C	Lmaj promast 59.4 | Lmaj promast 1uM inactive
Cc1cccc(Nc2nc(N3CCN(C)CC3)nc(N)c2[N+](=O)[O-])c1	Lmaj promast 96.0 | Lmaj promast 1uM inactive
COCC(O)CSc1c([N+](=O)[O-])nc(C)n1Cc1ccc(OC)c([N+](=O)[O-])c1 (stereo unspecified)	none
Cc1ccc(C)c(S(=O)(=O)NCCOC(=O)Nc2sc(=S)n(C)c2C)c1	Lmaj promast 88 | Lmaj promast 1uM inactive
CCOc1cccc(C2C(C(=O)c3cccs3)=C(O)C(=O)N2Cc2cccnc2)c1 (stereo unspecified)	none
Cc1ccc(Cl)cc1NC(=S)N(Cc1ccco1)C(C)c1cccs1 (stereo unspecified)	none
CCCn1c(=O)c2ccccc2n2c(Sc3nnnn3-c3ccccc3)nnc12	none
Cc1cc(C)c(NC(=O)c2sc3nc(C)[nH]c(=O)c3c2C)c(C)c1	none
c1ccc(Cn2nnnc2C(c2cccnc2)N2CCN(C3CCCCC3)CC2)cc1 (stereo unspecified)	none
Cc1noc(C)c1S(=O)(=O)NCCCN1CCN(Cc2ccccc2)CC1	Lmaj promast 92 (no result: HSV replic up) | Lmaj promast 1uM inactive
N#Cc1cc(Oc2ccc3ccccc3c2)c(-n2nnc3ccccc32)cc1C#N	Lmaj promast 52 (no result: bCat nuc transl) | Lmaj promast 1uM 96
CC1(C)C(=O)Nc2ccccc2N1C(=O)COc1ccc(S(=O)(=O)N2CCOCC2)cc1Cl	none
Cc1cc(C)c2cc(C=O)c(Cl)nc2c1	Lmaj promast 58 (no result: bCat nuc transl) | Lmaj promast 1uM inactive
CCCCOC(=O)c1ccc(NC(=O)c2cnc3n(c2=O)CCS3)cc1	none
CCOc1ccc(-n2c(SCC(N)=O)nc3c([nH]c4ccccc43)c2=O)cc1	Lmaj promast 68.2 (no result: bCat nuc transl) | Lmaj promast 1uM inactive
CN(c1ccccc1)P(=O)(N(C)c1ccccc1)N(C)c1ccccc1	Lmaj promast 98 | Lmaj promast 1uM inactive
